Source: ChEMBL document CHEMBL2384906, “Biological activity, design, synthesis and structure activity relationship of some novel derivatives of curcumin containing sulfonamides” (Eur J Med Chem, 2013)
Values after ≈ are worked out from the molar mass of the structure shown. Active and inactive are the calls of the source. The rule behind the calls is not given here.

Tests used:
Mus musculus = assay: Antiinflammatory activity in mouse assessed as inhibition of carrageenan-induced increase in paw volume at 200 mg/kg administered 1 hr prior to carrageenan challenge measured after 3 hrs relative to control; type: functional
How it was run: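 Mice were fasted 2 h and placed in groups of five. Controls received saline i.p. Phenylbutazone was given at 100 mg/kg i.p., curcumin at 200 mg/kg i.p., and derivatives at 200 mg/kg. After 1 h, 0.1 mL of 1% carrageenan in saline was injected subplantar into the right hind paw. Paw volume was followed by plethysmometer for 3 h, and % inhibition was calculated as (Vc − Vt)/Vc × 100.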

HCT-116 = assay: Cytotoxicity against human HCT116 cells after 24 hrs by MTT assay; type: functional, cell-based
How it was run: (§1)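 The MTT assay seeded 5 × 10⁴ cells per well and grew them 24 h in RPMI 1640 with compound at 2.5–200 µM. Medium without cells was the blank and adriamycin the positive control. MTT was added for 4 h at 37 °C, formazan was solubilised, and absorbance was read at 570 nm. IC50 is the concentration that cuts viability 50% against untreated cells.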

QG-56 = assay: Cytotoxicity against human QG56 cells after 24 hrs by MTT assay; type: functional, cell-based; how it was run: as §1
HeLa = assay: Cytotoxicity against human HeLa cells after 24 hrs by MTT assay; type: functional, cell-based; how it was run: as §1
HepG2 = assay: Cytotoxicity against human HepG2 cells after 24 hrs by MTT assay; type: functional, cell-based; how it was run: as §1
Trichoderma viride [1] = assay: Antifungal activity against Trichoderma viride MTCC 1107 after 48 hrs; type: functional; details: MTCC 1107, 48 h
Trichoderma viride [2] = assay: Antifungal activity against Trichoderma viride MTCC 1107 assessed as zone of inhibition at 20 uM after 48 hrs by disc diffusion method; type: functional
How it was run: (§2)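 Spores from 4-day potato dextrose agar cultures, suspended in sterile water at 1.5 × 10⁵ CFU/mL. 0.2 mL was spread on potato dextrose agar. 5 mm filter-paper discs soaked with test compound were laid on the lawn. Incubation was 48 h at 28 °C, then the inhibition zone was measured in mm. Fluconazole was the positive control and acetone the negative control.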

Trichoderma viride [3] = assay: Antifungal activity against Trichoderma viride MTCC 1107 assessed as zone of inhibition at 40 uM after 48 hrs by disc diffusion method; type: functional; details: MTCC 1107, 48 h, read-out: IZ; how it was run: as §2
Trichoderma viride [4] = assay: Antifungal activity against Trichoderma viride MTCC 1107 assessed as zone of inhibition at 80 uM after 48 hrs by disc diffusion method; type: functional; details: MTCC 1107, 48 h, read-out: IZ; how it was run: as §2
Curvularia lunata [5] = assay: Antifungal activity against Curvularia lunata MTCC 581 after 48 hrs; type: functional; details: MTCC 581, 48 h
Curvularia lunata [6] = assay: Antifungal activity against Curvularia lunata MTCC 581 assessed as zone of inhibition at 20 uM after 48 hrs by disc diffusion method; type: functional; how it was run: as §2
Curvularia lunata [7] = assay: Antifungal activity against Curvularia lunata MTCC 581 assessed as zone of inhibition at 40 uM after 48 hrs by disc diffusion method; type: functional; details: MTCC 581, 48 h, read-out: IZ; how it was run: as §2
Aspergillus flavus [8] = assay: Antifungal activity against Aspergillus flavus MTCC 1021 after 48 hrs; type: functional
Curvularia lunata [9] = assay: Antifungal activity against Curvularia lunata MTCC 581 assessed as zone of inhibition at 80 uM after 48 hrs by disc diffusion method; type: functional; details: MTCC 581, 48 h, read-out: IZ; how it was run: as §2
Aspergillus flavus [10] = assay: Antifungal activity against Aspergillus flavus MTCC 1021 assessed as zone of inhibition at 80 uM after 48 hrs by disc diffusion method; type: functional; how it was run: as §2
Aspergillus niger [11] = assay: Antifungal activity against Aspergillus niger MTCC 1108 after 48 hrs; type: functional; details: MTCC 1108, 48 h
Aspergillus niger [12] = assay: Antifungal activity against Aspergillus niger MTCC 1108 assessed as zone of inhibition at 20 uM after 48 hrs by disc diffusion method; type: functional; how it was run: as §2
Aspergillus niger [13] = assay: Antifungal activity against Aspergillus niger MTCC 1108 assessed as zone of inhibition at 40 uM after 48 hrs by disc diffusion method; type: functional; details: MTCC 1108, 48 h, read-out: IZ; how it was run: as §2
Aspergillus niger [14] = assay: Antifungal activity against Aspergillus niger MTCC 1108 assessed as zone of inhibition at 80 uM after 48 hrs by disc diffusion method; type: functional; details: MTCC 1108, 48 h, read-out: IZ; how it was run: as §2
Escherichia coli [15] = assay: Antimicrobial activity against Escherichia coli ATCC 35218 after 24 hrs by broth micro serial dilution method; type: functional; details: ATCC 35218, 24 h
How it was run: (§3)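 This was broth microdilution in autoclaved Mueller-Hinton broth. 150 µL of compound per well was serially diluted […], and 50 µL of test organism was added. Plates were incubated 24 h at 37 °C and optical density was read.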

Escherichia coli [16] = assay: Antimicrobial activity against Escherichia coli ATCC 35218 assessed as diameter of inhibition zone at 20 uM after 24 hrs by Kirby -Baur disc diffusion method; type: functional; details: ATCC 35218, 24 h, read-out: DIZ
How it was run: (§4)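 Kirby-Bauer disc diffusion was used. Acetone stocks (160 µM) were serially doubled down to 80, 40 and 20 µM. 4 µL of each went onto 5 mm sterile paper discs, which were dried 30 min at 50 °C. Inoculum was 1.5 × 10⁸ CFU/mL diluted to 3 × 10² CFU/mL, and 50 µL was spread on Mueller-Hinton agar. After 24 h at 37 °C the inhibition-zone diameter was measured. Ciprofloxacin served as positive control.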

Escherichia coli [17] = assay: Antimicrobial activity against Escherichia coli ATCC 35218 assessed as diameter of inhibition zone at 40 uM after 24 hrs by Kirby -Baur disc diffusion method; type: functional; details: ATCC 35218, 24 h, read-out: DIZ; how it was run: as §4
Escherichia coli [18] = assay: Antimicrobial activity against Escherichia coli ATCC 35218 assessed as diameter of inhibition zone at 80 uM after 24 hrs by Kirby -Baur disc diffusion method; type: functional; details: ATCC 35218, 24 h, read-out: DIZ; how it was run: as §4
Pseudomonas aeruginosa [19] = assay: Antimicrobial activity against Pseudomonas aeruginosa ATCC 15499 after 24 hrs by broth micro serial dilution method; type: functional; details: ATCC 15499, 24 h; how it was run: as §3
Pseudomonas aeruginosa [20] = assay: Antimicrobial activity against Pseudomonas aeruginosa ATCC 15499 assessed as diameter of inhibition zone at 20 uM after 24 hrs by Kirby -Baur disc diffusion method; type: functional; how it was run: as §4
Pseudomonas aeruginosa [21] = assay: Antimicrobial activity against Pseudomonas aeruginosa ATCC 15499 assessed as diameter of inhibition zone at 40 uM after 24 hrs by Kirby -Baur disc diffusion method; type: functional; how it was run: as §4
Pseudomonas aeruginosa [22] = assay: Antimicrobial activity against Pseudomonas aeruginosa ATCC 15499 assessed as diameter of inhibition zone at 80 uM after 24 hrs by Kirby -Baur disc diffusion method; type: functional; details: ATCC 15499, 24 h, read-out: DIZ; how it was run: as §4
Salmonella typhi [23] = assay: Antimicrobial activity against Salmonella typhi ATCC 23564 after 24 hrs by broth micro serial dilution method; type: functional, Salmonella enterica subsp. enterica serovar Typhi; details: Salmonella enterica, ATCC 23564, 24 h
Salmonella typhi [24] = assay: Antimicrobial activity against Salmonella typhi ATCC 23564 assessed as diameter of inhibition zone at 20 uM after 24 hrs by Kirby -Baur disc diffusion method; type: functional, Salmonella enterica subsp. enterica serovar Typhi; details: Salmonella enterica, ATCC 23564, 24 h; read-out: DIZ
Salmonella typhi [25] = assay: Antimicrobial activity against Salmonella typhi ATCC 23564 assessed as diameter of inhibition zone at 40 uM after 24 hrs by Kirby -Baur disc diffusion method; type: functional, Salmonella enterica subsp. enterica serovar Typhi; details: Salmonella enterica, ATCC 23564, 24 h; read-out: DIZ
Salmonella typhi [26] = assay: Antimicrobial activity against Salmonella typhi ATCC 23564 assessed as diameter of inhibition zone at 80 uM after 24 hrs by Kirby -Baur disc diffusion method; type: functional, Salmonella enterica subsp. enterica serovar Typhi; details: Salmonella enterica, ATCC 23564, 24 h; read-out: DIZ
Bacillus cereus [27] = assay: Antimicrobial activity against Bacillus cereus MTCC 7350 after 24 hrs by broth micro serial dilution method; type: functional; details: MTCC 7350, 24 h; how it was run: as §3
Bacillus cereus [28] = assay: Antimicrobial activity against Bacillus cereus MTCC 7350 assessed as diameter of inhibition zone at 20 uM after 24 hrs by Kirby -Baur disc diffusion method; type: functional; how it was run: as §4
Bacillus cereus [29] = assay: Antimicrobial activity against Bacillus cereus MTCC 7350 assessed as diameter of inhibition zone at 40 uM after 24 hrs by Kirby -Baur disc diffusion method; type: functional; how it was run: as §4
Bacillus cereus [30] = assay: Antimicrobial activity against Bacillus cereus MTCC 7350 assessed as diameter of inhibition zone at 80 uM after 24 hrs by Kirby -Baur disc diffusion method; type: functional; details: MTCC 7350, 24 h, read-out: DIZ; how it was run: as §4
Staphylococcus aureus [31] = assay: Antimicrobial activity against Staphylococcus aureus ATCC 11632 after 24 hrs by broth micro serial dilution method; type: functional; details: ATCC 11632, 24 h; how it was run: as §3
Staphylococcus aureus [32] = assay: Antimicrobial activity against Staphylococcus aureus ATCC 11632 assessed as diameter of inhibition zone at 20 uM after 24 hrs by Kirby -Baur disc diffusion method; type: functional; details: ATCC 11632, 24 h, read-out: DIZ; how it was run: as §4
Staphylococcus aureus [33] = assay: Antimicrobial activity against Staphylococcus aureus ATCC 11632 assessed as diameter of inhibition zone at 40 uM after 24 hrs by Kirby -Baur disc diffusion method; type: functional; details: ATCC 11632, 24 h, read-out: DIZ; how it was run: as §4
Staphylococcus aureus [34] = assay: Antimicrobial activity against Staphylococcus aureus ATCC 11632 assessed as diameter of inhibition zone at 80 uM after 24 hrs by Kirby -Baur disc diffusion method; type: functional; details: ATCC 11632, 24 h, read-out: DIZ; how it was run: as §4

COc1cc(/C=C/C(O)=C/C(/C=C/c2ccc(O)c(OC)c2)=N/c2ccc(S(N)(=O)=O)cc2)ccc1O
inhibition in vivo at 200 mg/kg (Mus musculus): 29%
IC50 (HCT-116): 50 µM
IC50 (QG-56): 100 µM
IC50 (HeLa): 100 µM
IC50 (HepG2): 50 µM
MIC (Trichoderma viride [1]): 80 µM (≈ 41.8 µg/mL)
inhibition zone (IZ) (Trichoderma viride [2]): inactive
zone of inhibition at 40 µM (Trichoderma viride [3]): 10 mm
zone of inhibition at 80 µM (Trichoderma viride [4]): 11 mm
MIC (Curvularia lunata [5]): 80 µM (≈ 41.8 µg/mL)
inhibition zone (IZ) (Curvularia lunata [6]): inactive
zone of inhibition at 40 µM (Curvularia lunata [7]): 9 mm
MIC (Aspergillus flavus [8]): inactive
zone of inhibition at 80 µM (Curvularia lunata [9]): 12 mm
inhibition zone (IZ) (Aspergillus flavus [10]): inactive
MIC (Aspergillus niger [11]): 40 µM (≈ 20.9 µg/mL)
inhibition zone (IZ) (Aspergillus niger [12]): inactive
zone of inhibition at 40 µM (Aspergillus niger [13]): 9 mm
zone of inhibition at 80 µM (Aspergillus niger [14]): 11 mm
MIC (Escherichia coli [15]): 40 µM (≈ 20.9 µg/mL)
zone of inhibition at 20 µM (Escherichia coli [16]): 12 mm
zone of inhibition at 40 µM (Escherichia coli [17]): 13 mm
zone of inhibition at 80 µM (Escherichia coli [18]): 15 mm
MIC (Pseudomonas aeruginosa [19]): > 80 µM
diameter of the inhibition zone (DIZ) (Pseudomonas aeruginosa [20]): inactive
diameter of the inhibition zone (DIZ) (Pseudomonas aeruginosa [21]): inactive
zone of inhibition at 80 µM (Pseudomonas aeruginosa [22]): 11 mm
MIC (Salmonella typhi [23]): 40 µM (≈ 20.9 µg/mL)
zone of inhibition at 20 µM (Salmonella typhi [24]): 9 mm
zone of inhibition at 40 µM (Salmonella typhi [25]): 11 mm
zone of inhibition at 80 µM (Salmonella typhi [26]): 13 mm
MIC (Bacillus cereus [27]): > 80 µM
diameter of the inhibition zone (DIZ) (Bacillus cereus [28]): inactive
diameter of the inhibition zone (DIZ) (Bacillus cereus [29]): inactive
zone of inhibition at 80 µM (Bacillus cereus [30]): 9 mm
MIC (Staphylococcus aureus [31]): 40 µM (≈ 20.9 µg/mL)
zone of inhibition at 20 µM (Staphylococcus aureus [32]): 10 mm
zone of inhibition at 40 µM (Staphylococcus aureus [33]): 13 mm
zone of inhibition at 80 µM (Staphylococcus aureus [34]): 14 mm
